Compounds with a hit are over-represented: about 1.7% of the library has one in this group of screens.
IDE cell inh = human IDE inhibitors in live cells, primary screen, fluorescence polarization, HEK cells, FAbetaB substrate | Insulin-degrading enzyme (Homo sapiens), P14735 | FAbetaB cleavage | inhibition, % at 5.59 µM | actives 0.41% (n = 320,000) | AID 434962, 2010;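 active means percent inhibition above the average of all tested compounds plus 3 SD, set per screening campaign, cut at about 16% in these data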;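 further: IDE supplied by intact live HEK cells; FP after avidin binding of uncleaved biotin substrate so inhibition keeps polarization high; 0% = DMSO wells and 100% = 60 µM reference IDE inhibitor Ii1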
IDE act = human IDE activators in live cells, primary screen, fluorescence polarization, HEK cells, FAbeta-B substrate | activation, % at 5.96 µM | FAbeta-B cleavage; 0% vehicle, 100% cell-free pure enzyme wells | actives 0.073% (n = 340,000) | Insulin-degrading enzyme (Homo sapiens), P14735 | AID 493087, 2011;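 active means activation above the mean of all tested compounds plus 3 SD, set per screening campaign, cut at about 17% in these data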
CSN deneddyl inh = inhibitors of CSN-mediated cullin deneddylation, primary screen, biochemical, fluorescence polarization, uHTS; COP9 signalosome complex subunit 5 (Homo sapiens), Q92905; Purified CSN, SCF-Nedd8-OG deneddylation; inhibition, % at 12.5 µM; actives 0.38% (n = 360,000); AID 651999, 2013;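 active means pattern-corrected inhibition above about 35%, with an unprinted fluorescence ratio check between 0.5 and 1.5, limit read from the data, passing the limit was not always enough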;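 further: 0% = enzyme with substrate and 100% = substrate without enzyme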
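Schedule: reaction 90 min, room temperature / Assay system: HEK293T-derived human Csn5 enzyme / Input: Csn5 at 0.24 nM final / Measure: inhibition of Csn5 cleavage, % / Control set: substrate-only high control, full reaction low control / Technique: fluorescence polarization of the substrate / Buffer or medium: Tris/NaCl/DTT buffer, pH 7.5 / Reagent: SCFSkp2-Nedd8OG substrate at 10 nM final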
HNF4A DNA FP = change in binding of human HNF4A to DNA, primary screen, biochemical, fluorescence polarization, FITC-DNA | 1 h | AID 1224865, 2016 | activity change, % at 10 µM | Hepatocyte nuclear factor 4-alpha (Homo sapiens), P41235 | actives 0.3% (n = 360,000); in the data active means activity change above about 30%, passing the limit was not always enough
Rpn11 block = Rpn11 (PSMD14) deubiquitinase inhibitors, primary screen, biochemical, fluorescence polarization, uHTS; 26S proteasome non-ATPase regulatory subunit 14 (Homo sapiens), O00487; human 26S proteasome, Ub4-pepOG fluorescence polarization; 20S core pre-blocked with epoxomicin; calls only at 20 µM; actives 0.59% (n = 360,000); AID 588493, 2011;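 active means inhibition at 20 µM, scaled to each plate's controls, above about 33%, limit read from the data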
Target sequence (O00487 whole entry, looked up): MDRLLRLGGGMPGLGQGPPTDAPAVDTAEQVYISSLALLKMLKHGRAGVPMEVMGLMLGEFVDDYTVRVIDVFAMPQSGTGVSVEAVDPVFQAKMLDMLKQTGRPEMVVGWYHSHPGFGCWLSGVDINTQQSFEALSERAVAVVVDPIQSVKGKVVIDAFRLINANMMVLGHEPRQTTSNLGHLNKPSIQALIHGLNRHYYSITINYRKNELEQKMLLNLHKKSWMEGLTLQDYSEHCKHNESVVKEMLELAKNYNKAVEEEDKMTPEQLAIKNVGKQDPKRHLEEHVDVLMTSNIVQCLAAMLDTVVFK
TPT1 inhibitor = Candida albicans TPT1 enzyme inhibitors, primary screen, biochemical, fluorescence polarization. recombinant caTPT1, FP RNA substrate dephosphorylation. inhibition, % at 5 µM. actives 0.81% (n = 300,000). AID 1962, 2009;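 active means inhibition above the mean of all tested compounds plus 3 SD, set per screening campaign, cut at about 24% in these data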;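 further: plate controls were DMSO alone for no effect and ferristatin control at 100 nM for full effect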
TPT1 inh confirm = Candida albicans TPT1 inhibitors, confirmation, biochemical, fluorescence polarization, triplicate | shares compounds with TPT1 inhibitor | recombinant caTPT1, RNase T1 coupled | inhibition, % at 5 µM | actives 74% (n = 2,400) | AID 2149, 2009;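 active means inhibition above the primary screen limit, the mean inhibition of all tested compounds plus 3 SD, cut at about 25% in these data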
RNase T1 inh = RNase T1 inhibitors, counter-screen for TPT1 inhibitor project, biochemical, fluorescence polarization | actives 83% (n = 2,400) | inhibition, % at 5 µM | AID 2153, 2009 | shares compounds with TPT1 inhibitor | RNase T1 cleavage, 1536-well;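 active means inhibition above the solvent-only control well mean plus 3 SD, limit set per screening run, cut at about 23% in these data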;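 further: plate controls were DMSO wells with enzyme for no effect and wells without RNase T1 for full effect; inhibitors block cleavage so intact labeled substrate keeps polarization high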
Target sequence (P00651 whole entry, looked up): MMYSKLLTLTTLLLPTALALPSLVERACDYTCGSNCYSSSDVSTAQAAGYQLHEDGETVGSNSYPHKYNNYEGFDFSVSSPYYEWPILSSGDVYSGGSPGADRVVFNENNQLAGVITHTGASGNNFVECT
IDE inh confirm = human IDE inhibitors in live cells, confirmation, fluorescence polarization, HEK cells, FAbetaB substrate; shares compounds with IDE cell inh; FAbetaB cleavage; inhibition, % at 5.59 µM; actives 51% (n = 1,200);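 active means mean inhibition across triplicate wells above the cutoff set by the earlier primary insulin-degrading enzyme screen, cut at about 16% in these data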;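 further: 0% = DMSO wells and 100% = 60 µM reference IDE inhibitor Ii1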
HEK cytotox = cytotoxicity in HEK cells, cytotoxicity control for IDE inhibitor project, cell-based, luminescence; shares compounds with IDE cell inh; HEK293 cytotoxicity, ATP luminescence; inhibition, % at 5.59 µM; actives 28% (n = 1,200); AID 449730, 2010; in the data active means inhibition above about 22%;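 further: 0% = vehicle wells and 100% = reference cytotoxic drug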
* = called active by the depositor; i = inactive; nt = no result given.

SMILES	IDE cell inh	IDE act	CSN deneddyl inh	HNF4A DNA FP	Rpn11 block	TPT1 inhibitor	TPT1 inh confirm	RNase T1 inh	others
O=C1NC(=O)N(c2ccccc2)C(=O)/C1=C/c1ccc(Sc2ccccc2)o1	2.6	-10.0	7.2	0.9	i	0.6	nt	nt
OC(c1ccccc1)(c1ccc(Cl)cc1)C1CN2CCC1CC2 (configuration not stated)	3.8	4.0	0.4	5.1	i	-1.6	nt	nt
Cc1ccc(N2C(=O)NC(=O)/C(=C\c3ccc([N+](=O)[O-])o3)C2=O)cc1	2.6	nt	nt	nt	nt	28.6*	49.5*	21.1
O=C(Cn1ncc2c3ccccc3n(Cc3cccc(Cl)c3)c2c1=O)N1CCC2(CC1)OCCO2	4.9	-1.9	10.0	0.7	i	114.3*	64.1*	69.2*
CN(C)c1ccc(/C=C2/C(=O)NC(=O)N(Cc3ccco3)C2=O)cc1	4.6	-2.8	30.0	-9.0	i	26.3*	17.8	25.7*
CCn1c(O)c(C=NCCN2CCOCC2)c(=O)n(CC)c1=S	9.2	-5.8	7.2	3.3	i	38.5*	19.1	27.4*
CCN(CC)c1ccc(/C=C2\C(=O)NC(=S)N(C)C2=O)o1	26.5*	-25.4	146.3	176.1	nt	123.2*	135.1*	134.6*	IDE inh confirm=29.4*;HEK cytotox=13.6
CC(C)CCOC(=O)c1c(N)n(CC2CCCO2)c2nc3ccccc3nc12 (configuration not stated)	2.5	4.5	4.1	-2.3	i	2.6	nt	nt
CCn1c(O)c(C=Nc2ccc(N3CCOCC3)c(Br)c2)c(=O)n(CC)c1=S	0.3	2.0	7.2	-2.5	i	3.6	nt	nt
COCCNC(=O)Cn1cc(/C=C2\C(=O)NC(=O)N(c3cccc(C)c3C)C2=O)c2ccccc21	-0.7	-3.4	0.2	2.1	i	11.2	nt	nt
CCN(CC)c1ccc(/C=C2\C(=O)NC(=S)N(c3ccc(OC)cc3OC)C2=O)o1	33.4*	-32.7	-5.7	160.0	nt	141.4*	150.2*	141.5*	IDE inh confirm=36.0*;HEK cytotox=3.8
O=C1NC(=S)N(c2ccc(Br)cc2)C(=O)/C1=C/N1CCN(C(=O)c2ccco2)CC1	8.3	-3.0	57.4*	49.2*	nt	85.6*	37.3*	51.9*
CCn1c(O)c(C=Nc2ccc(N3CCOCC3)cc2)c(=O)n(CC)c1=S	2.7	-6.7	-69.3	6.2	i	66.2*	-25.9	-35.6
COC(=O)Cn1cc(/C=C2\C(=O)NC(=O)N(c3ccc(OC)cc3)C2=O)c2ccccc21	-3.1	-3.2	0.3	-0.9	i	24.6*	-13.3	4.3
CN(C)C(=O)Oc1ccc(-c2cn3cc(C(F)(F)F)ccc3n2)cc1	-0.9	0.6	-4.8	-1.1	i	-2.7	nt	nt
CC(=NCCN1CCCCC1)c1c(O)n(-c2ccccc2)c(=O)[nH]c1=O	2.0	5.4	0.8	3.2	i	0.1	nt	nt
O=c1[nH]c(=O)n(C2CCCCC2)c(O)c1/C=C/C=Nc1ccccc1	21.4*	-39.8	-27.9	121.3	nt	89.5*	80.8*	75.9*	IDE inh confirm=42.0*;HEK cytotox=8.0
O=c1[nH]c(=O)n(-c2ccccc2)c(O)c1/C=C/C=Nc1ccccc1	33.8*	-25.7	126.4	150.8	nt	157.4*	165.7*	159.9*	IDE inh confirm=35.0*;HEK cytotox=2.6
O=C1NC(=S)N(c2ccc(F)cc2)C(=O)/C1=C/c1ccccc1O	-0.8	1.0	-0.8	6.5	i	-1.7	nt	nt
COCCNC(=O)Cn1cc(/C=C2\C(=O)NC(=O)N(c3ccccc3F)C2=O)c2ccccc21	1.7	-7.5	-1.9	-1.3	i	26.5*	10.4	18.7
O=C1NC(=O)N(Cc2ccco2)C(=O)/C1=C\c1cccn1CCOc1ccc(Cl)cc1	9.4	-2.9	22.2	3.6	i	62.5*	15.2	19.3
O=c1[nH]c(=S)n(-c2ccc(Cl)cc2)c(O)c1C=Nc1ccc(N2CCOCC2)cc1	5.0	4.6	8.9	2.5	i	29.9*	-49.0	-32.5
Cc1cc(/C=C2/C(=O)NC(=O)N(Cc3ccco3)C2=O)c(C)n1-c1ccccc1	6.8	-4.4	14.9	-3.8	i	23.1	nt	nt
CCCCn1c(=O)c(C(=O)Nc2cnccn2)c(O)c2ccccc21	-2.9	1.6	-5.4	-0.6	i	0.2	nt	nt
O=c1[nH]c(=O)n(Cc2ccco2)c(O)c1C=NC1CC1	0.2	6.3	-6.3	-1.1	i	5.2	nt	nt
SMILES	IDE cell inh	IDE act	CSN deneddyl inh	HNF4A DNA FP	Rpn11 block	TPT1 inhibitor	TPT1 inh confirm	RNase T1 inh	others
COc1ccc2[nH]cc(C3=CCNCC3)c2c1	9.0	nt	nt	nt	nt	52.1*	61.0*	71.7*
Cc1ccc(-n2c(O)c(/C=C/C=Nc3ccccc3)c(=O)[nH]c2=O)cc1	21.3*	-28.9	26.8	71.0*	i	134.2*	51.1*	48.2*	IDE inh confirm=29.9*;HEK cytotox=2.8
Cc1ccccc1NC(=O)c1cc(-c2ccccc2)n(CCCN2CCOCC2)c1C	13.9	nt	2.9	1.6	i	-2.9	nt	nt
Cc1cccc(OCCn2cccc2/C=C2/C(=O)NC(=O)N(Cc3ccco3)C2=O)c1	9.0	nt	42.6	-4.5	i	28.8*	18.4	24.3*
COc1ccc(N2C(=O)NC(=O)/C(=C\c3cn(C)c4ccccc34)C2=O)cc1	2.8	-1.2	14.2	107.9*	nt	66.9*	68.4*	70.8*
Nc1c(C(=O)NCCCc2ccccc2)c2nc3ccccc3nc2n1Cc1cccs1	4.9	5.3	19.0	4.2	i	-2.6	nt	nt
O=c1[nH]c(=O)n(Cc2ccco2)c(O)c1/C=N/N1CCCCC1	0.5	-4.4	13.6	2.2	i	24.4*	29.4*	39.7*
